In PubChem BioAssay AID809 (SRMLSC, 2007):
The source made the active and inactive calls.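 How the source made its calls: active means EC50 for reversing nicotinamide-shortened yeast lifespan at or below a set limit; inactive means EC50 above that limit.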

Each compound was assayed on S. cerevisiae DeaD BB579, nicotinamide rescue growth, OD615 48 h (assay: rescue of nicotinamide-suppressed growth of yeast BB579, dose response, yeast lifespan extension project, S. cerevisiae (AID 809)).
Summary of the method: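 Assay system: Saccharomyces cerevisiae DeaD strain BB579, log-phase cells; Medium: CSMM-D glucose restrictive medium; Dosing: compounds from 0.078 to 10 µM final, 0.5% DMSO; Times: 4 h pre-incubation, 48 h exposure at 30 °C; Technique: optical density at 615 nm (absorbance); Evaluation: culture saturation density reflecting mother-cell replicative lifespan.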

| SMILES | EC50 |
| --- | --- |
| O=C(COc1ccc2ccccc2c1)Nc1cccc(C(=O)Nc2ccccc2C(=O)O)c1 | 8.35 µM |
| CCCCNC(=O)/C(C#N)=C/c1cccnc1 | 9.27 µM |
| Cc1cc(C(=O)CN2C(=O)NC(C)(CC(C)C)C2=O)c(C)n1-c1ccc2c(c1)OCO2 (stereo not given) | > 10 µM (inactive) |
| CCOC(=O)c1[nH]nc(C(=O)c2ccc(Br)cc2)c1O | 5.89 µM |
| C=CS(=O)(=O)c1ccc(Oc2ccc(S(=O)(=O)C=C)cc2)cc1 | 7.12 µM |
| O=C(c1ccccc1)c1nc2ccccc2[nH]c1=O | > 10 µM (inactive) |
| COc1cc(Br)cc(-c2nc3c(c(=O)[nH]c(=O)n3Cc3ccccc3)n2C)c1O | > 10 µM (inactive) |
| CCCC(=Nc1ccccc1OC)C1=C(O)CC(c2ccccc2)CC1=O (stereo not given) | 3.21 µM |
| O=C(N/N=C/c1ccc(F)cc1)c1c(O)c2ccccc2[nH]c1=O | 2.22 µM |
| COc1ccc(C(=O)Nc2ccc(OCc3ccccc3)cc2)cc1[N+](=O)[O-] | > 10 µM (inactive) |
| O=C1/C(=N/n2cnnc2)c2ccccc2N1Cc1ccccc1 | 9.61 µM |
| CN1C/C(=C/c2cccnc2)C(=O)/C(=C/c2cccnc2)C1 | > 10 µM (inactive) |
| COc1ccc2c(=O)c3c(=O)n(Cc4ccco4)c(-c4ccc(C)cc4)nc3oc2c1 | 6.81 µM |
| CCCCCOC(=O)CSc1nc2c(c(=O)[nH]c(=O)n2C)n1CCc1ccccc1 | > 10 µM (inactive) |
| CCOc1cc(/C=C\[N+](=O)[O-])ccc1OCC(=O)Nc1ccccc1C | > 10 µM (inactive) |
| Cc1cccc(N2C(=O)/C(=C\c3ccc(OC(F)F)cc3)c3ccccc3C2=O)c1 | > 10 µM (inactive) |
| COc1ccc(-c2cc(N)n(S(=O)(=O)c3c(F)c(F)c(F)c(F)c3F)n2)cc1OC | 6.84 µM |
| Cc1n[nH]c(=O)n1-c1cccc(C(F)(F)F)c1 | > 10 µM (inactive) |
| CCOC(=O)c1nnn(-c2nonc2N)c1CN1CCc2ccccc2C1 | 9.77 µM |
| CCCCCCC1C(C#N)=C(N)OC2=C1C(=O)CC(C)(C)C2 (stereo not given) | > 10 µM (inactive) |
| CC[n+]1ccc(C[n+]2ccccc2)c2ccccc21 | > 10 µM (inactive) |
| Cc1cccc(OC(=O)n2c(=S)oc3cc(Cl)ccc32)c1 | 5.42 µM |
| O=C1c2ccccc2C(Nc2ccc3c(c2)OCCO3)N1c1ccccn1 (stereo not given) | > 10 µM (inactive) |
| CCCC(=Nc1ccccc1)C1=C(O)C(C(=O)OC)C(C)(C)CC1=O (stereo not given) | 5.99 µM |
| CCc1ccc2nc(N3C(=O)C(O)=C(C(=O)c4ccco4)C3c3cccs3)sc2c1 (stereo not given) | 9.41 µM |
| CCc1ccc(C(=O)CN2C(=O)NC(C)(CCc3ccccc3)C2=O)cc1 (stereo not given) | > 10 µM (inactive) |
| CC(C)Cn1c(=O)c(C(=O)Nc2cnccn2)c(O)c2ccccc21 | 9.1 µM |

| SMILES | EC50 |
| --- | --- |
| CCCCC(=Nc1ccccc1OC)C1=C(O)CC(c2ccccc2)CC1=O (stereo not given) | 4.5 µM |
| CCOC(=O)CCCNC(=O)COc1ccccc1C#N | > 10 µM (inactive) |
| O=c1c(Cl)c(NCCCO)cnn1-c1nc2ccccc2[nH]1 | 7.65 µM |
| CCCCCC1CC1C(=O)N/N=C/c1ccc(N(C)C)cc1 (stereo not given) | > 10 µM (inactive) |
| N#Cc1c(-c2ccccc2)c(-c2ccccc2)nn(CC(=O)NNC(=O)Nc2ccccc2)c1=O | > 10 µM (inactive) |
| CCOC(=O)CN1C(=O)N[C@H](c2ccc(Br)cc2)C(C(C)=O)=C1C | > 10 µM (inactive) |
| O=C1c2ccccc2C(=O)N1c1ncc(Cc2ccc(Cl)cc2)s1 | > 10 µM (inactive) |
| CC1(C)CC(=O)C2=C(C1)OC1=C(C(=O)CC(C)(C)C1)C2c1ccc(O)cc1O | > 10 µM (inactive) |
| COc1cc(/C=C/C(=O)C2C(=O)C=C(C)OC2=O)cc(OC)c1O (stereo not given) | 6.69 µM |
| O=C(NCc1ccco1)c1c(O)c2cccc3c2n(c1=O)CCC3 | 5.98 µM |
| CCCC(=O)C1C(=O)CC(CC(C)SCC)CC1=O (stereo not given) | 2.33 µM |
| Oc1ccc2ccccc2c1/C=N/c1nccs1 | 6.59 µM |
| CCOC(=O)c1c(C)oc2c1c(C(c1cccnc1)N1CCCCC1)c(O)c1ccccc12 (stereo not given) | > 10 µM (inactive) |
| O=S(=O)(CCSc1ccccn1)c1nc2ccccc2s1 | 5.84 µM |
| CCc1cc2c(=O)c(Oc3ccccc3)c(C)oc2cc1O | > 10 µM (inactive) |
| O=C(CCN1CCCCCC1)Nc1ccc(F)cc1 | > 10 µM (inactive) |
| O=c1c2ccccc2sn1-c1ccccc1 | > 10 µM (inactive) |
| Cc1c(O)c(S(=O)c2ccccc2)c(=O)n(-c2ccccc2)c1-c1ccccc1 (stereo not given) | 4.32 µM |
| O=C1CC(c2ccc(F)cc2)CC(O)=C1C=NCCN1CCN(C(=O)Nc2ccccc2)CC1 (stereo not given) | 7.09 µM |
| CCOC(=O)c1ccc2c(c1)n(CCO)c(C)[n+]2CC | > 10 µM (inactive) |
| Cc1nonc1NC(=O)CSc1nc(C2CCCCC2)nc2ccccc12 | > 10 µM (inactive) |
| O=C1c2ccccc2C(=O)N1OCc1ccccc1 | > 10 µM (inactive) |
| Cc1ccc(/C(O)=C2\C(=O)C(=O)N(c3cc(C)on3)C2c2cccc(Cl)c2)cc1 (stereo not given) | 9.72 µM |
| C=C1C(=O)C=C2CN(C(=O)c3ccccc3)[C@@](Cc3ccc(F)cc3)(C(=O)OC)[C@@H]12 | > 10 µM (inactive) |
| COc1ccc(NC(=O)/C(Cl)=C(/Cl)S(=O)Cc2ccc(C)cc2)cn1 (stereo not given) | > 10 µM (inactive) |
| O=C(Nc1scc(-c2ccc(F)cc2)c1C(=O)O)c1ccco1 | 3.15 µM |
| Cc1ccccc1OC(=O)n1c(=S)oc2cc(Cl)ccc21 | 6.59 µM |

| SMILES | EC50 |
| --- | --- |
| CCOc1ccc(C(=O)C(CN2CCOCC2)c2ccccc2)cc1 (stereo not given) | 7.92 µM |
| Cc1ccc(N(C(=O)CS(=O)CC(=O)Nc2ccc(F)cc2)C(C(=O)NC2CCCCC2)c2ccco2)cc1 (stereo not given) | > 10 µM (inactive) |
| COc1ccc(C(C)NC(=O)c2ccccc2)cc1 (stereo not given) | > 10 µM (inactive) |
| COc1ccccc1CNC(=O)C(CCSC)NS(=O)(=O)c1ccc2c(c1)oc(=O)n2C (stereo not given) | > 10 µM (inactive) |
| COc1ccc(OC)c(C2C(C(C)=O)=C(O)C(=O)N2Cc2cccnc2)c1 (stereo not given) | > 10 µM (inactive) |
| Cc1ccnc(N=Cc2c(O)ccc3oc4c(c23)CCCC4)c1 | 8.47 µM |
| CCOc1cc(Br)c(Br)c(C=Nc2ccc(NC(C)=O)cc2)c1O | 5.03 µM |
| CC1(C)CC2c3cccc(C(=O)O)c3C(=O)N2c2c1ccc1ccccc21 (stereo not given) | 2.84 µM |
| O=Cc1ccccc1OS(=O)(=O)c1ccccc1 | 9.56 µM |
| O=C(NC(=S)NNC(=O)c1ccc(Cl)cc1Cl)c1cccnc1 | 9.35 µM |
| CCCCn1c(=O)c(C(=O)Nc2cnccn2)c(O)c2ccccc21 | 3.01 µM |
| O=C(/C(=C/O)N=Nc1ccc(Cl)cc1)c1ccncc1 | 2.64 µM |
| COc1cc(OC)cc(-c2nc3ccccc3c(=O)n2OC(=O)c2ccc(C)c(C)c2)c1 | 8.74 µM |
| CCOC(=O)C(=Cc1ccc(F)cc1)C(=O)OCC | 6.7 µM |
| CCC1C/C(=C\c2cccnc2)C(=O)/C(=C/c2cccnc2)C1 (stereo not given) | 3.17 µM |
| N#CSCC(=O)N1c2ccccc2CCc2ccccc21 | 8.69 µM |
| COc1ccc(NC(=S)N2CCN(CCN=CC3=C(O)CC(c4ccccc4)CC3=O)CC2)cc1 (stereo not given) | 7.32 µM |
| C=CCn1c(O)c(C(CC)=NCCN2CCOCC2)c(=O)[nH]c1=O | > 10 µM (inactive) |
| O=C(NNC1=Nc2cccc3cccc1c23)c1ccccc1Br | > 10 µM (inactive) |
| COc1cc(/C=C/C(=O)c2c(O)cc(C)oc2=O)cc(OC)c1O | > 10 µM (inactive) |
| Cc1c(NC(=O)C(=O)/C=C(/O)c2ccccc2)c(=O)n(-c2ccccc2)n1C | 4.95 µM |
| Cc1ccc(NC(=O)C2C(=O)N(C)c3ccccc32)cc1 (stereo not given) | > 10 µM (inactive) |
| CCCC(=O)Nc1ccc(C(=O)NNC(=S)NC(=O)c2cccs2)cc1 | > 10 µM (inactive) |
| CCN(CCO)C(=O)C12CCC(C)(C(=O)C1)C2(C)C (stereo not given) | > 10 µM (inactive) |
| O=S(=O)(ON(c1ccccc1)S(=O)(=O)c1ccccc1)c1ccccc1 | > 10 µM (inactive) |
| COCCCNc1c2c3c(cccc3[nH]c1=O)C(=O)c1ccccc1-2 | 7.85 µM |
| O=[N+]([O-])c1cc2oc3c(c2c(C=NCc2ccncc2)c1O)CCCC3 | 1.2 µM |

| SMILES | EC50 |
| --- | --- |
| O=C(O)Cc1ccc(N=Cc2c(O)ccc3ccccc23)cc1 | 3.85 µM |
| CS(=O)(=O)Oc1ccc(Br)cc1/C=C1/N=C(c2ccco2)OC1=O | > 10 µM (inactive) |
| CCOC(=O)COc1ccccc1/C=C\[N+](=O)[O-] | 1.79 µM |
| C=CCn1c(C)cc(C(=O)CSc2nc3ccccc3c(=O)[nH]2)c1C | > 10 µM (inactive) |
| CN(c1ccccc1)c1nc2ccsc2c(=O)s1 | > 10 µM (inactive) |
| Cc1nn(C(C)(C)C)c(OC(=O)c2ccc(Br)o2)c1Sc1ccccc1 | 7.84 µM |
| CCOC(=O)C1=C(N)OC2=C(C(=O)CCC2)C1c1sccc1C (stereo not given) | 9.37 µM |
| Cc1ccc(C(=O)/C=C\C(=O)c2ccc(C)cc2)cc1 | 9.15 µM |
| C=CCN(CC=C)c1nc2ccccc2nc1C(C#N)C(=O)OC(C)C (stereo not given) | > 10 µM (inactive) |
| CS(=O)(=O)c1nc(-c2ccco2)cc(C(F)(F)F)n1 | 4.01 µM |
| Cn1c(=O)c2c(nc(Br)n2Cc2ccc3ccccc3c2)n(C)c1=O | > 10 µM (inactive) |
| CC(=O)Nc1c(O)nc(SCc2ccccc2C#N)[nH]c1=O | > 10 µM (inactive) |
| CCCCCCN1CC(C(=O)OCC)C(=O)C1=O (stereo not given) | 4.74 µM |
| Cc1cc2c(c(=O)n1CCc1ccccc1)C(c1ccco1)C(C#N)=C(N)O2 (stereo not given) | > 10 µM (inactive) |
| Cc1cc(C)c(S(=O)(=O)c2ccccc2)c(OC(=O)c2cc(F)c(F)cc2Cl)n1 | 7.24 µM |
| CCCCC(c1nnnn1CC1CCCO1)N1CCN(c2nc3ccccc3s2)CC1 (stereo not given) | > 10 µM (inactive) |
| O=S(=O)(Nc1cccc2c1CCCC2)c1ccc(Cl)cc1 | > 10 µM (inactive) |
| Cc1nc(SC(C)C)[nH]c(=O)c1Cc1ccccc1 | > 10 µM (inactive) |
| CCOc1ccc(/C=C/C(=O)c2c(O)c3ccccc3oc2=O)cc1 | > 10 µM (inactive) |
| CCOc1ccc(OCC(=O)c2c(O)c3ccccc3oc2=O)cc1 | 3.4 µM |
| CCOc1ccc(NCc2nc3ccccc3n2CCOc2ccccc2)cc1 | 3.28 µM |
| Oc1ccc(Br)cc1C=Nc1ccc2[nH]ncc2c1 | > 10 µM (inactive) |
| CCCC(=Nc1ccc(N)cc1)C1=C(O)C(C(=O)OC)C(C)(C)CC1=O (stereo not given) | 8.85 µM |
| CC(=O)[C@H]1[C@H](c2cccc(Cl)c2)C(C#N)(C#N)[C@@H]2c3ccccc3C=CN21 | 8.71 µM |
